According to PubChem BioAssay:
Records with an inconclusive call do not appear. Activity calls are given as the source filed them.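 How the source made its calls, unless noted: active means viability increase at or above a cutoff of the median across tested compounds plus 3 SD (cut at about 8.5% in these data, passing the limit was not always enough); inconclusive means some gains above the cutoff, reason not given; inactive means the rest.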

Experiments:
[1] = OD615 S. cerevisiae growth inhibition, permissive medium, pilot counter-assay, permissive growth control for S. cerevisiae lifespan shortening project (AID 705;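 active means growth inhibition above 25% in both replicates, a cutoff set 3 SD above the mean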); conditions: OD615, 24 h, at 10 µM, active compounds read high
Method in brief: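 System: Engineered DeaD yeast | Buffer or medium: SC raffinose/galactose permissive medium | Incubation: Cells pre-grown 4 h, then 24 h compound exposure, 30 °C humidified | Measured by: Absorbance (optical density) at 615 nm | Read-out: Reduction in yeast growth (OD615)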

[2] = Restrictive medium S. cerevisiae growth inhibition, OD615, pilot screen of yeast lifespan reduction project, restrictive growth control (AID 706;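 active means growth inhibition above a set limit, 3 SD over mean compound inhibition, in both replicates, cut at about 43% in these data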;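 further: modified DeaD lifespan yeast strain shifted to restrictive glucose medium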); conditions: OD615, 48 h, at 10 µM, active compounds read high
Method in brief: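 Material: modified S. cerevisiae; Medium: glucose-based CSMM-D restrictive medium; Compound dosing: one concentration, 10 µM final, 0.25% DMSO; Incubation: 48 h compound exposure at 30 °C; Measured by: OD615.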

[3] = viability gain of MRP-1-high H69AR cells under doxorubicin, pilot screen, MRP-1 activator project, CellTiter-Glo, duplicate (AID 807); conditions: H69AR viability with doxorubicin, CellTiter-Glo luminescence; at 10 µM; active compounds read high;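 further: compound pretreatment 18-22 h then 72 h combined with doxorubicin; 0% = doxorubicin alone and 100% = vehicle without doxorubicin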
[4] = growth suppression of beta-catenin knockout HCT116, pilot screen, human colon tumor cells (AID 823;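 active means cell viability at or below a set limit in both duplicate runs, the limit being the all-compound median minus 4 SD, cut at about 23% in these data, passing the limit was not always enough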;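 further: 0% = wells killed by 20 µM Hyamine and 100% = untreated DMSO cell wells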); conditions: CellTiter-Glo, 60 h, at 10 µM, active compounds read low
[5] = growth suppression of PTEN-deleted HCT116, pilot screen, cell-based, HCT116 clonal line, CellTiter-Glo (AID 824;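 active means viability at or below 27.92% in each of two runs, the all-compound median minus 4 SD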;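 further: 0% = 20 µM Hyamine control and 100% = vehicle cell control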); conditions: 60 h, at 10 µM, active compounds read low
[6] = inhibitors of the yeast RAM network, pilot screen, dse1pr::URA3 reporter, 5-FOA selection (AID 869;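 active means inhibition over a set limit, the all-compound mean plus 3 SD, in both replicate runs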;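 further: 0% = DMSO wells with no growth and 100% = 10 µM 1-NA-PP1 with full growth; RAM network block rescues cells from 5-FOA so hits raise OD615 growth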); conditions: S. cerevisiae dse1pr::URA3 5-FOA growth, OD615, 2 d; at 10 µM; active compounds read high; strain carries analog-sensitive mutant Cbk1 kinase
[7] = RAM signaling pathway blockade in yeast – S. cerevisiae, Pdr1DBD-CYC8 efflux-inhibited sensitized strain, primary screen (AID 1298;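 active means RAM network inhibition above 8.4% in each of two replicates, 3 SD over the compound average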;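 further: 0% = DMSO untreated cells without growth and 100% = 10 µM 1-NA-PP1 full growth; higher means more yeast growth rescued from 5-FOA killing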); conditions: S. cerevisiae cbk1-as DSE1-URA3 strain, 5-FOA growth OD615, 2 d; at 50 µM; active compounds read high

O=C1CN(C(=O)COc2ccccc2)CCN1
inactive: growth inhibition [1] -14.3% | growth inhibition [2] -15.5% | viability increase [3] -1.4% | viability [4] 99.3% | viability [5] 96.8% | inhibition [6] 1.35% | RAM network inhibition [7] -0.43%

CCc1nnc(NC(=O)C(C)Sc2ccccc2)s1 (stereo unspecified)
inactive: growth inhibition [1] 6.98% | growth inhibition [2] 18.9% | viability increase [3] 1.53% | viability [4] 99.3% | viability [5] 98.1% | inhibition [6] 1.98% | RAM network inhibition [7] -0.83%

CCSc1nnc(Cc2cc(=O)[nH]c(=O)[nH]2)n1-c1cccc(C)c1
inactive: growth inhibition [1] -8.16% | growth inhibition [2] -4.58% | viability increase [3] -1.79% | viability [4] 105% | viability [5] 94.3% | inhibition [6] 1.77% | RAM network inhibition [7] 0.26%

O=C1CC(c2cccnc2)c2cc3c(cc2N1)OCCO3 (stereo unspecified)
inactive: growth inhibition [1] 2.41% | growth inhibition [2] -0.935% | viability increase [3] -2.86% | viability [4] 91.5% | viability [5] 91.9% | inhibition [6] 2.35% | RAM network inhibition [7] 2.43%

CC(=O)Oc1ccc(C(=O)Nc2nnc(C)s2)cc1
inactive: growth inhibition [1] -10.4% | growth inhibition [2] -4.59% | viability increase [3] -2.2% | viability [4] 100% | viability [5] 104% | inhibition [6] 2.9% | RAM network inhibition [7] -0.78%

O=C1CCC(=O)N1c1ccc(CSc2nnnn2C2CCCCC2)cc1
inactive: growth inhibition [1] -0.7% | growth inhibition [2] 4.66% | viability increase [3] 0.3% | viability [4] 103% | viability [5] 97.6% | inhibition [6] -0.145% | RAM network inhibition [7] 1.92%

O=C(O)c1cccc2c1C(=O)N(C1CCCCC1)C2
inactive: growth inhibition [1] -18.8% | growth inhibition [2] -5.79% | viability increase [3] -1.27% | viability [4] 104% | viability [5] 98.3% | inhibition [6] 1.97% | RAM network inhibition [7] 6.19%

CCOc1ccc(C2CC(c3ccc(OC)cc3)n3ncnc3N2)cc1 (stereo unspecified)
inactive: growth inhibition [1] 1.92% | growth inhibition [2] 21% | viability increase [3] 0.61% | viability [4] 104% | viability [5] 99% | inhibition [6] -0.22% | RAM network inhibition [7] 4.99%

Clc1cccc(Nc2ncnc3c2cnn3-c2ccccc2)c1
inactive: growth inhibition [1] -15.3% | growth inhibition [2] -12.2% | viability increase [3] -2.07% | viability [4] 82.5% | viability [5] 78.6% | inhibition [6] 2.04% | RAM network inhibition [7] 4.85%

CCCn1nc2ccccc2c1P(=N)(N1CCOCC1)N1CCOCC1
inactive: growth inhibition [1] -7.87% | growth inhibition [2] -23.5% | viability increase [3] -2% | viability [4] 96% | viability [5] 96.8% | inhibition [6] 2.04% | RAM network inhibition [7] 1.45%

CCOCCn1c(SCC(=O)OCc2ccccc2)nc2c1c(=O)[nH]c(=O)n2C
inactive: growth inhibition [1] -13.7% | growth inhibition [2] -14.2% | viability increase [3] -0.57% | viability [4] 104% | viability [5] 101% | inhibition [6] 0.495% | RAM network inhibition [7] 3.42%

O=C(NCCSCc1ccco1)c1ccc(CN2CCOCC2)cc1
inactive: growth inhibition [1] -10.4% | growth inhibition [2] -27% | viability increase [3] -1.57% | viability [4] 101% | viability [5] 99.7% | inhibition [6] 1.59% | RAM network inhibition [7] 2.06%

CCOc1cccc(NC(=O)Cc2cccs2)c1
inactive: growth inhibition [1] -8.74% | growth inhibition [2] -0.895% | viability increase [3] -1.86% | viability [4] 94.1% | viability [5] 84.6% | inhibition [6] 1.06% | RAM network inhibition [7] 4.72%

Cc1cc(C(=O)NCc2cccs2)n(-c2ccccc2)n1
inactive: growth inhibition [1] -10.7% | growth inhibition [2] -6.11% | viability increase [3] 0.91% | viability [4] 102% | viability [5] 90.6% | inhibition [6] 1.03% | RAM network inhibition [7] 5.86%

CCOC(=O)Cn1c(=O)oc2cc(S(=O)(=O)NCc3cccs3)ccc21
inactive: growth inhibition [1] -3.16% | growth inhibition [2] 1.21% | viability increase [3] -1.22% | viability [4] 90.6% | viability [5] 86.9% | inhibition [6] 0.73% | RAM network inhibition [7] 0.2%

COc1cc(OC)c(NC2c3ccccc3C(=O)N2c2cc(C)ccn2)cc1Cl (stereo unspecified)
inactive: growth inhibition [1] -11.7% | growth inhibition [2] -3.74% | viability increase [3] 0.48% | viability [4] 92.9% | viability [5] 84.2% | inhibition [6] 0% | RAM network inhibition [7] 6.68%

Cc1ccc(Nc2cc(C)nc3nc(C)nn23)c(C)c1
inactive: growth inhibition [1] -9.53% | growth inhibition [2] 8.84% | viability increase [3] -3.9% | viability [4] 95.1% | viability [5] 96.9% | inhibition [6] -0.02% | RAM network inhibition [7] -0.78%

Cc1ccc(C2=[N+]([O-])C3(CCCCC/C3=N\O)N(O)C2(C)C)o1 (stereo unspecified)
inactive: growth inhibition [1] -1.35% | growth inhibition [2] -2.15% | viability increase [3] -1.16% | viability [4] 99% | viability [5] 93.7% | inhibition [6] -0.505% | RAM network inhibition [7] 1.01%

O=S(=O)(c1ccc(OCc2nc3ccccc3s2)c(Cl)c1)N1CCOCC1
inactive: growth inhibition [1] -7% | growth inhibition [2] 9.42% | viability increase [3] -0.83% | viability [4] 91.5% | viability [5] 88.6% | inhibition [6] 1.26% | RAM network inhibition [7] -0.57%

CC(=O)c1cccc(NC(=O)Nc2cc3sccc3n2C)c1
inactive: growth inhibition [1] 10.3% | growth inhibition [2] 10.1% | viability increase [3] -3.17% | viability [4] 98.2% | viability [5] 95.9% | inhibition [6] 0.69% | RAM network inhibition [7] 5.08%

O=C1CC(c2ccc(S(=O)(=O)NCc3ccccc3)cc2)CN1 (stereo unspecified)
inactive: growth inhibition [1] -7.82% | growth inhibition [2] -21% | viability increase [3] -2.13% | viability [4] 101% | viability [5] 87.9% | inhibition [6] 1.56% | RAM network inhibition [7] 1.23%

C=CCSC1=C(C#N)C(c2ccc(C(C)C)cc2)CC(=O)N1 (stereo unspecified)
inactive: growth inhibition [1] -11.6% | growth inhibition [2] 8.41% | viability increase [3] -1.41% | viability [4] 92.2% | viability [5] 96.3% | inhibition [6] 0.04% | RAM network inhibition [7] 5.66%

O=C(Nc1nnc(-c2ccc(Cl)cc2)o1)c1ccccc1Br
inactive: growth inhibition [1] 0.92% | growth inhibition [2] 20.1% | viability increase [3] -3.81% | viability [4] 68.8% | viability [5] 60.9% | inhibition [6] 0.69% | RAM network inhibition [7] 1.62%

CC(Cc1c[nH]c2ccccc12)NC(=O)C1CCCNC1=O (stereo unspecified)
inactive: growth inhibition [1] -5.75% | growth inhibition [2] 8.45% | viability increase [3] -0.46% | viability [4] 99.4% | viability [5] 103% | inhibition [6] 1.27% | RAM network inhibition [7] 0.66%

COc1ccc(C2CC(c3cccc(OC)c3)n3nc(N)nc3N2)cc1 (stereo unspecified)
inactive: growth inhibition [1] -5.42% | growth inhibition [2] 9.84% | viability increase [3] 1.37% | viability [4] 100% | viability [5] 92.7% | inhibition [6] 2.04% | RAM network inhibition [7] -1.58%

CC(NC(=O)C1CCC(=O)N1Cc1ccc(F)cc1)c1ccc2c(c1)OCCO2 (stereo unspecified)
inactive: growth inhibition [1] -1.08% | growth inhibition [2] -4.75% | viability increase [3] -1.94% | viability [4] 96.4% | viability [5] 94.9% | inhibition [6] 0.975% | RAM network inhibition [7] 4.36%

O=C(CN1CCOc2ccccc21)N1CCN(c2cccc(Cl)c2)CC1
inactive: growth inhibition [1] 6% | growth inhibition [2] 18.6% | viability increase [3] -4.17% | viability [4] 84.1% | viability [5] 84.4% | inhibition [6] 2.77% | RAM network inhibition [7] 4.14%

Cc1ccc(OCCSc2cc(C)nc(N)n2)cc1
inactive: growth inhibition [1] -3.51% | growth inhibition [2] -3.22% | viability increase [3] 0.4% | viability [4] 95.6% | viability [5] 96% | inhibition [6] 1.12% | RAM network inhibition [7] 0.05%

Cn1cccc1Cc1nnc(SCC(=O)N2CCCCCC2)n1-c1ccc(F)cc1
inactive: growth inhibition [1] 0.935% | growth inhibition [2] 18% | viability increase [3] -1.67% | viability [4] 84% | viability [5] 88.5% | inhibition [6] 1.27% | RAM network inhibition [7] 4.48%

Cn1c(=O)[nH]c(=O)c2[nH]c(CN3CCN(Cc4ccccc4)CC3)nc21
inactive: growth inhibition [1] -9.19% | growth inhibition [2] -10% | viability increase [3] -0.77% | viability [4] 104% | viability [5] 99.5% | inhibition [6] 0.395% | RAM network inhibition [7] 1.09%

C=CCOC(=O)C1=C(C)N(C)C(=O)NC1c1cc2c(cc1Br)OCO2 (stereo unspecified)
inactive: growth inhibition [1] 0.155% | growth inhibition [2] -0.035% | viability increase [3] -1.27% | viability [4] 88.1% | viability [5] 91.8% | inhibition [6] 1.38% | RAM network inhibition [7] 5.32%

Cc1onc(-c2ccccc2Cl)c1C(=O)Nc1nnc(C(C)C)s1
inactive: growth inhibition [1] 1.52% | growth inhibition [2] 4.5% | viability increase [3] -1.44% | viability [4] 93.4% | viability [5] 95.7% | inhibition [6] -0.23% | RAM network inhibition [7] 4.37%

CC1CCCCN1S(=O)(=O)c1cccc2cccnc12 (stereo unspecified)
inactive: growth inhibition [1] 6.45% | growth inhibition [2] 16.5% | viability increase [3] -3.21% | viability [4] 96.8% | viability [5] 83.7% | inhibition [6] 0.47% | RAM network inhibition [7] 3.59%
